Measured values as given in ChEMBL document CHEMBL4819098, “Novel 1,2,4-triazine-quinoline hybrids: The privileged scaffolds as potent multi-target inhibitors of LPS-induced inflammatory response via dual COX-2 and 15-LOX inhibition” (Eur J Med Chem, 2021).
One block for each compound: values may come before it.

Columns and labels:
[1] = target: T1, Prostaglandin G/H synthase 1 (Ovis aries, UniProt P05979); experiment: Inhibition of ovine COX-1 using arachidonic acid as substrate preincubated with enzyme for 5 mins followed by incubation with substrate for 5 mins by colorimetric analysis
T1 sequence (P05979 whole entry): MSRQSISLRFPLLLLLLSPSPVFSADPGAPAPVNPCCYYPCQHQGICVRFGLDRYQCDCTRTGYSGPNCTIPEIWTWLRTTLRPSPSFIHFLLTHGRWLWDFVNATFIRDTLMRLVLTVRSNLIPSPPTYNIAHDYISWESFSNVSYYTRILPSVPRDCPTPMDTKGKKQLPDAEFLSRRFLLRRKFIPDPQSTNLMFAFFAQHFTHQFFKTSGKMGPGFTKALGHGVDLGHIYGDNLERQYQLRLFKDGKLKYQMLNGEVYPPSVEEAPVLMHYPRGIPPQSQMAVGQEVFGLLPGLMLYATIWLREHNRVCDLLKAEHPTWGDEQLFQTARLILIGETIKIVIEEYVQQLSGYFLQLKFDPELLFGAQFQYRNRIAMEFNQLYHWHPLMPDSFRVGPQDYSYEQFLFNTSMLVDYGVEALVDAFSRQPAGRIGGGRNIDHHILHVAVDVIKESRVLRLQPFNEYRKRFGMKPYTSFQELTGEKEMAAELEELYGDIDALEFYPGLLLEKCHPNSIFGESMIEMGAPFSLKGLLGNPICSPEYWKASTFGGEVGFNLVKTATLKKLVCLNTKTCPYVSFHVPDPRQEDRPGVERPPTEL

[2] = target: T2, Prostaglandin G/H synthase 2 (Ovis aries, UniProt P79208); experiment: Inhibition of ovine COX-2 using arachidonic acid as substrate preincubated with enzyme for 5 mins followed by incubation with substrate for 5 mins by colorimetric analysis
T2 sequence (P79208 whole entry): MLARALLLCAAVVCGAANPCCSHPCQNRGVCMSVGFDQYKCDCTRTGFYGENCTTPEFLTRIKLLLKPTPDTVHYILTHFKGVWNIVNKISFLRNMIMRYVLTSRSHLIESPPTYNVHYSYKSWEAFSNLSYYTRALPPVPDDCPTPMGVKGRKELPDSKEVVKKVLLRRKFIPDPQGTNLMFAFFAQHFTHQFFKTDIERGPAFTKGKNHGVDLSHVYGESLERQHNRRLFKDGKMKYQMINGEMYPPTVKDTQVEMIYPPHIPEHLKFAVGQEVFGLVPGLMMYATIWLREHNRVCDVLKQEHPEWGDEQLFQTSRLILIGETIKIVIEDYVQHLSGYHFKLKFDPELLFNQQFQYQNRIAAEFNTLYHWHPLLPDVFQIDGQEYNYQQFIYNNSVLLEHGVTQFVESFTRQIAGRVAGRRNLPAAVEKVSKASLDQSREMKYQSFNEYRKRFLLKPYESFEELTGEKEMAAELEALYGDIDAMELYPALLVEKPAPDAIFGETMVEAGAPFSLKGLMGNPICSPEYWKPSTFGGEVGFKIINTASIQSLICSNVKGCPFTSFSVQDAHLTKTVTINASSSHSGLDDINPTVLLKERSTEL

[3] = Inhibition of soybean 5-LOX; set-up: species or system Glycine max
[4] = target: T3, Prostaglandin G/H synthase 2 (Homo sapiens, UniProt P35354); experiment: Inhibition of COX-2 (unknown origin) using arachidonic acid as substrate preincubated with enzyme for 1 min followed by substrate addition by fluorometric analysis
T3 sequence (P35354 whole entry): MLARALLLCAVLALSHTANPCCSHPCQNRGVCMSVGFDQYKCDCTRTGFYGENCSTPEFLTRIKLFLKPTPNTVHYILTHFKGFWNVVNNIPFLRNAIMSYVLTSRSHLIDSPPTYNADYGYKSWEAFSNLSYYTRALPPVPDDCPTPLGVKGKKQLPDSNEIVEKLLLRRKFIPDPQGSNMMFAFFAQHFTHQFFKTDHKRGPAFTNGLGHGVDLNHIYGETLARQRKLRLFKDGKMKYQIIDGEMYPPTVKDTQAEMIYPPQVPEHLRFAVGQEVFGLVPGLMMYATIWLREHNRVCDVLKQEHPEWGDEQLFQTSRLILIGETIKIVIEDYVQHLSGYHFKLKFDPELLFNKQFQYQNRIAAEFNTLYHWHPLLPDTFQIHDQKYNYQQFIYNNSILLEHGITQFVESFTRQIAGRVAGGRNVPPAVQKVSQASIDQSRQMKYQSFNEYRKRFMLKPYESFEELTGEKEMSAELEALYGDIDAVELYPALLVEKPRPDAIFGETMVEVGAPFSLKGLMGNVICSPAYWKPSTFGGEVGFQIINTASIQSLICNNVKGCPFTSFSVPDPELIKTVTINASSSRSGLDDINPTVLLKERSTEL

[5] = target: T1, Prostaglandin G/H synthase 1; experiment: Inhibition of ovine COX-1 using arachidonic acid as substrate preincubated with enzyme for 20 mins followed by incubation with substrate for 2 mins by ADPH based fluorometric analysis
[6] = target: T3, Prostaglandin G/H synthase 2; experiment: Inhibition of human recombinant COX-2 using arachidonic acid as substrate preincubated with enzyme for 20 mins followed by incubation with substrate for 2 mins by ADPH based fluorometric analysis
[7] = target: COX-1 (Prostaglandin G/H synthase 1) (Homo sapiens, UniProt P23219); experiment: Inhibition of COX-1 in human whole blood assessed as reduction in thromboxane B2 production at 10 uM measured after 1 hr by EIA; type: tissue-based
Sequence of COX-1 (Prostaglandin G/H synthase 1) (P23219 whole entry): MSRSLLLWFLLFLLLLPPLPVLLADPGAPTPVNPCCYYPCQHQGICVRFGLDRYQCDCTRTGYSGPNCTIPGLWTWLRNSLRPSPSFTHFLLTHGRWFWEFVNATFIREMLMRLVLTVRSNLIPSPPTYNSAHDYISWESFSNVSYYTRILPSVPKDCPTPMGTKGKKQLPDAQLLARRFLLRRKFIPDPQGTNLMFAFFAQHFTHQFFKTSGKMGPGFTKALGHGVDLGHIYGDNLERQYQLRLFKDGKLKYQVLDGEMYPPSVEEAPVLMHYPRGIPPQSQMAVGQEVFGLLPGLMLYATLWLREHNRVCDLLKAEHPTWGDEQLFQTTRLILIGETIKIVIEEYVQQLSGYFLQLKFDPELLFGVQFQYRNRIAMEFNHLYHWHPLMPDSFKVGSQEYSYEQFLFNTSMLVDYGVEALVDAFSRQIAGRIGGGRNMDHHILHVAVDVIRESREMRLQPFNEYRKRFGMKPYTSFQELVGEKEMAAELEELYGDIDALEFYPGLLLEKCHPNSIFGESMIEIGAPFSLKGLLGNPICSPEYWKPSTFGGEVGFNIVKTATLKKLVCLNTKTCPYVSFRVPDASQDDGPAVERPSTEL

[8] = target: T4, Prostaglandin G/H synthase 2 (Homo sapiens) (UniProt P35354); experiment: Inhibition of COX-2 in human whole blood assessed as reduction in PGE2 production at 10 uM measured after 24 hrs by EIA; type: tissue-based
T4 sequence (whole entry): T3 sequence (P35354 whole entry)

[9] = Inhibition of soybean 15-LOX using linolenic acid as substrate by spectrophotometric analysis; set-up: species or system Glycine max
[10] = target: T1, Prostaglandin G/H synthase 1; experiment: Inhibition of ovine COX-1 by colorimetric analysis
[11] = target: T2, Prostaglandin G/H synthase 2; experiment: Inhibition of ovine COX-2 by EIA
[12] = target: T1, Prostaglandin G/H synthase 1; experiment: Inhibition of ovine COX-1 by EIA
[13] = test system: RAW264.7; experiment: Potency index, ratio of celecoxib IC50 to test compound IC50 for inhibition of LPS-induced IL-6 production in mouse RAW264.7 cells preincubated for 2 hrs followed by LPS stimulation and measured after 20 hrs by ELISA; type: functional; details: time 22 hrs
[14] = test system: RAW264.7; experiment: Potency index, ratio of diclofenac sodium IC50 to test compound IC50 for inhibition of LPS-induced IL-6 production in mouse RAW264.7 cells preincubated for 2 hrs followed by LPS stimulation and measured after 20 hrs by ELISA; type: functional; details: time 22 hrs
[15] = Selectivity index, ratio of IC50 for ovine COX-1 to IC50 for human recombinant COX-2
How it was run: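 Enzyme kit assay with ovine COX-1 and human recombinant COX-2. IC50 determined from three replicates. Selectivity index taken as IC50(COX-1)/IC50(COX-2).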

[16] = test system: RAW264.7; experiment: Inhibition of LPS-induced 15(S)-HETE production in mouse RAW264.7 cells preincubated for 2 hrs followed by LPS stimulation and measured after 20 hrs by ELISA; type: functional, cell-based
[17] = test system: RAW264.7; experiment: Inhibition of LPS-induced IL-6 production in mouse RAW264.7 cells preincubated for 2 hrs followed by LPS stimulation and measured after 20 hrs by ELISA; type: functional, cell-based
[18] = target: T1, Prostaglandin G/H synthase 1; experiment: Inhibition of ovine COX-1 using arachidonic acid as substrate preincubated with enzyme for 5 mins followed by substrate addition by colorimetric analysis
[19] = Inhibition of soybean 15-LOX using arachidonic acid or linolenic acid as substrate in presence of hydrogen peroxide incubated for 5 mins by colorimetric analysis; set-up: species or system Glycine max
[20] = test system: RAW264.7; experiment: Potency index, ratio of celecoxib IC50 to test compound IC50 for antioxidant activity in mouse RAW264.7 cells assessed as inhibition of LPS-induced intracellular ROS production preincubated for 2 hrs followed by LPS stimulation and measured after 20 hrs by DCFH-DA staining based fluorescence analysis; type: functional; details: time 22 hrs
[21] = target: T4, Prostaglandin G/H synthase 2 (Homo sapiens); experiment: Potency index, ratio of diclofenac sodium IC50 to test compound IC50 for human recombinant COX-2 using arachidonic acid as substrate preincubated with enzyme for 5 mins followed by substrate addition by colorimetric analysis
[22] = test system: RAW264.7; experiment: Cytotoxicity against mouse RAW264.7 cells assessed as reduction in cell viability by MTS assay; type: cell-based
How it was run: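 RAW 264.7 macrophage viability at the tested concentrations measured by MTS assay.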

[23] = test system: RAW264.7; experiment: Potency index, ratio of celecoxib IC50 to test compound IC50 for inhibition of LPS-induced 15(S)-HETE production in mouse RAW264.7 cells preincubated for 2 hrs followed by LPS stimulation and measured after 20 hrs by ELISA; type: functional; details: time 22 hrs
[24] = test system: RAW264.7; experiment: Inhibition of LPS-induced TNFalpha production in mouse RAW264.7 cells preincubated for 2 hrs followed by LPS stimulation and measured after 20 hrs by ELISA; type: functional, cell-based
[25] = test system: RAW264.7; experiment: Antioxidant activity in mouse RAW264.7 cells assessed as inhibition of LPS-induced intracellular ROS production preincubated for 2 hrs followed by LPS stimulation and measured after 20 hrs by DCFH-DA staining based fluorescence analysis; type: functional, cell-based
[26] = target: T3, Prostaglandin G/H synthase 2; experiment: Inhibition of human recombinant COX-2 using arachidonic acid as substrate preincubated with enzyme for 5 mins followed by substrate addition by colorimetric analysis

SMILES: COc1ccc2ccc(F)c(CC(=O)N/N=C/c3ccc(C(F)(F)F)cc3)c2n1
IC50 [4]: 130 nM

SMILES: COc1ccc(C2=C(c3ccc(OC)cc3)NNC(N/N=C/c3ccc(F)cc3)=N2)cc1
inhibition at 1 h, 10 µM [7]: 69%
inhibition [8]: 72%
IC50 [9]: 124000 nM

SMILES: COc1ccc(/C=C2\N=C(c3cccnc3)N(c3ccccc3)NC2=O)cc1
IC50 [10]: 100 nM

More lines, main results first:

IC50 [1]: 11400 nM
IC50 [2]: 100 nM
IC50 [3]: 1870 nM
SMILES: COc1ccc(-c2nn(-c3ccc(Cl)cc3)cc2/C=C/c2cc(C(=O)N3CCOCC3)c3cc(Cl)ccc3n2)cc1

IC50 [5]: 480 nM
IC50 [6]: 1600 nM
SMILES: COc1ccc(-c2cc(-c3nnc(SC/C(=N/O)c4ccccc4)n3-c3ccccc3)c3ccccc3n2)cc1

IC50 [11]: 260 nM
IC50 [12]: > 50000 nM
SMILES: CCOC(=O)c1cnn(C(=O)c2cc(-c3ccc(Cl)cc3)nc3ccc(OC)cc23)c1N

Ratio IC50 [15]: 266
IC50 [16]: 170 nM
IC50 [17]: 7700 nM
IC50 [18]: 12500 nM
IC50 [19]: 1810 nM
Ratio IC50 [21]: 17.9
IC50 [24]: 19200 nM
IC50 [25]: 1020 nM
IC50 [26]: 47 nM
SMILES: O=c1c(Cc2ccccc2)n[nH]c(=S)n1/N=C/c1cc2cc(OCc3ccccc3)ccc2nc1O
Ratio IC50 [13]: 1.5
Ratio IC50 [14]: 1.7
Ratio IC50 [20]: 11
Activity [22]: Non-Toxic
Ratio IC50 [23]: 43
